Assay outcomes (PubChem)
RAD52 inh: RAD52 DNA annealing inhibitors, primary screen, biochemical, FRET, single point, set 2; DNA repair protein RAD52 homolog (Homo sapiens), P43351; recombinant RAD52 DNA annealing, FRET fluorescence; inhibition, % at 18.7 µM; actives 0.46% (n = 360,000); AID 651710, 2012;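 active = every replicate showing at least 50% inhibition; inconclusive = mean inhibition at least 50% but not in every replicate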
Target sequence (P43351 whole entry, looked up): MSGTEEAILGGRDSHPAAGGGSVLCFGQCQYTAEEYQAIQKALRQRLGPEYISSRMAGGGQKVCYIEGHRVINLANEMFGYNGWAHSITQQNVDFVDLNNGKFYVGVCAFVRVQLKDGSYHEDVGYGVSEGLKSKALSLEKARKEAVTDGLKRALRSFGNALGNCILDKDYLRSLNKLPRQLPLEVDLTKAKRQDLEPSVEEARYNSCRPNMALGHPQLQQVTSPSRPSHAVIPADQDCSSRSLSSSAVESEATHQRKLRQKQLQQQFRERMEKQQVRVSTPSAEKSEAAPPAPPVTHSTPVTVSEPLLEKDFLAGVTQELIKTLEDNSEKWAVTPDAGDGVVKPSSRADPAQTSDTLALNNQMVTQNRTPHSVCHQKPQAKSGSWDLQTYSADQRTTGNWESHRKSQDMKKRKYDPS
MLL AF4-AF9 inh: inhibitors of AF4 peptide binding to AF9, primary screen, biochemical, AlphaScreen, biotin-AF4 peptide, FLAG-AF9, single point | inhibition, % at 10 µM | actives 0.47% (n = 350,000) | AID 651704, 2012;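 active = every replicate reaching a set inhibition limit, whatever the replicate mean, cut at about 25% in these data; inconclusive = mean inhibition reaches that limit but some replicates miss it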
S100A4 inh HTS: inhibitors of S100A4-myosin IIA peptide binding, primary screen, biochemical, fluorescence polarization, TAMRA-MyoIIA peptide | AID 652163, 2013 | inhibition, % at 10.7 µM | actives 0.14% (n = 360,000);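 active = mean inhibition of at least 70% across replicates, with every replicate also reaching that level; inconclusive = mean inhibition reaches 70% but some replicates fall short; inactive = mean inhibition below 70%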
Target sequence (P26447 whole entry, looked up): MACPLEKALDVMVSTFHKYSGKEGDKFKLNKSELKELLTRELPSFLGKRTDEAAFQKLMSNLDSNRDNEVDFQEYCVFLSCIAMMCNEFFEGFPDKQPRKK
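assay system = human S100A4 monomer with TAMRA-labelled myosin IIA peptide | also added = labelled myosin peptide probe, 5 nM | incubation = 5 min between mix addition and reading | control set = DMSO and TFP controls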
ERAP1 inh: human ERAP1 aminopeptidase inhibitors, primary screen, biochemical, single point, plate reader. Endoplasmic reticulum aminopeptidase 1 (Homo sapiens), Q9NZ08. recombinant ERAP1, Leu-AMC fluorescence, 60 min. inhibition, % at 10.7 µM. actives 0.15% (n = 340,000);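 active = mean replicate inhibition of at least 30%, or all replicates individually reaching that 30% level; inactive = mean below 30% and not every replicate reaching it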
GSIS activator: GLuc luminescence reporter in INS-1E cells, primary screen for activators of glucose-dependent secretion of insulin. INS-1E GLuc reporter insulin secretion, 2-3 h. activation, % at 16.6 µM. actives 0.61% (n = 370,000). AID 743287, 2014;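 active = lowest replicate activation of at least 40%, so every replicate reaches that level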
Each line names hits and unclear results; the compound was inactive in the other large screens; ! = a repeat was not active. In the library only some 1.5% were active in any assay of this set; here they are far more common.

CCCCC(=O)OCC(=O)C1(O)Cc2c(O)c3c(c(O)c2C(OC2CC(NC(=O)C(F)(F)F)C(O)C(C)O2)C1)C(=O)c1c(OC)cccc1C3=O (stereo not given)	none
C[C@@H]1CCCCO[C@@H](CN(C)Cc2ccc(C(F)(F)F)cc2)[C@@H](C)CN([C@@H](C)CO)C(=O)c2cc(NS(C)(=O)=O)ccc2O1	none (no result: RAD52 inh, MLL AF4-AF9 inh, S100A4 inh HTS, ERAP1 inh)
CN1c2ccccc2N(C)C1(C)c1ccccc1	MLL AF4-AF9 inh 49
N#C/C(=C/c1ccc(-c2ccc(S(N)(=O)=O)cc2)o1)C(=O)Nc1ccccc1	GSIS activator 116 (no result: RAD52 inh, MLL AF4-AF9 inh, S100A4 inh HTS, ERAP1 inh)
COc1ccc(C#Cc2ccc([C@@H]3[C@H](CO)N4CCCCN(Cc5ccccc5F)C[C@@H]34)cc2)cc1	MLL AF4-AF9 inh 31, GSIS activator 50
CN1C(=O)c2cc(NC(=O)Nc3ccccc3F)ccc2OC[C@@H]2O[C@@H](CC(=O)NCCc3ccncc3)CC[C@H]21	none (no result: RAD52 inh, S100A4 inh HTS, ERAP1 inh)
CC[n+]1c(C)cc(C)n1-c1ccccc1	ERAP1 inh 102.2
CCN(CC)c1ccc(C(=O)NNC(=O)CCl)cc1	none
O=S(=O)(c1cccs1)N1CN(C2CCCC2)c2nc3ccccc3nc21	none
CO[C@@H]1CN(C)C(=O)c2cc(NS(=O)(=O)CC(F)(F)F)ccc2OC[C@@H](C)N(C)C[C@H]1C	S100A4 inh HTS 106
COCC#Cc1cnc2c(c1)C(=O)N([C@@H](C)CO)C[C@H](C)[C@H](CN(C)C(C)=O)O2	none
CCCNC(=O)c1nnsc1S(=O)c1ccc(Cl)cc1 (stereo not given)	GSIS activator 115
COc1ccc(N2CCN(C(=O)Cn3cncn3)CC2)cc1	none
CCOc1cc(N2CCOCC2)c(OCC)cc1NC(=O)COC(=O)c1cc2ccccc2cc1O	GSIS activator 141 (no result: RAD52 inh, MLL AF4-AF9 inh, S100A4 inh HTS, ERAP1 inh)
CC(C)N1CCN(c2ccc(OC[C@H]3CO[C@](Cn4cncn4)(c4ccc(Cl)cc4Cl)O3)cc2)CC1	MLL AF4-AF9 inh 36
COc1ccc(Nc2c3c(nc4ccccc24)CCC3)c(OC)c1	none
O=C1C[C@@](C(=O)NCCN2CCOCC2)(c2ccc([N+](=O)[O-])cc2)[C@@H](c2ccc(CO)cc2I)N1CC12CC3CC(CC(C3)C1)C2	RAD52 inh 57.8, MLL AF4-AF9 inh 26.7 (no result: GSIS activator)
Cc1nnc(N2C(=O)C(O)=C(C(=O)c3ccco3)C2c2cccc([N+](=O)[O-])c2)s1 (stereo not given)	GSIS activator 47.6
CCCNC(=O)C1(C)CCN(C(=O)c2cccc(C#N)c2)C1 (stereo not given)	MLL AF4-AF9 inh 28
CCN(CC)CCn1c(C)nc2ccccc21	none
OCCCn1c(-c2ccccc2)csc1=Nc1ccccc1	MLL AF4-AF9 inh 44.5
CO[C@@H]1CN(C)C(=O)c2ccc(NC(=O)NC(C)C)cc2OC[C@@H](C)N(Cc2ccccc2)C[C@@H]1C	none
Cn1c(CNc2cccc(C(F)(F)F)c2)n[nH]c1=S	none
CCC(=O)N1CC2(CN(Cc3nccs3)C2)c2c(n(C)c3cc(OC)ccc23)[C@@H]1CO	none (no result: RAD52 inh, MLL AF4-AF9 inh, S100A4 inh HTS, ERAP1 inh)
Cc1ccc2c(=O)cc(C(=O)NC3CCS(=O)(=O)C3)oc2c1C (stereo not given)	GSIS activator 42
Cc1nnc(NC(=O)CSc2nnc(CC(=O)Nc3ccccc3F)n2C)s1	MLL AF4-AF9 inh 53.4
Cc1ccc(-c2csc(NC(=O)CSc3nc4ccccc4[nH]3)n2)cc1	none (no result: RAD52 inh, MLL AF4-AF9 inh, S100A4 inh HTS, ERAP1 inh)
Cc1nc(CN2CCN(S(=O)(=O)c3c(Cl)cc(Br)cc3Cl)CC2)cs1	GSIS activator 68
CN1C(=O)/C(=C/c2ccc3c(c2)OCO3)N=C1c1ccccc1	GSIS activator 40 (no result: RAD52 inh, MLL AF4-AF9 inh, S100A4 inh HTS, ERAP1 inh)
COc1ccc(-c2nc3cccc(C)n3c2NCc2ccco2)cc1OC	GSIS activator 65.3 (no result: RAD52 inh, MLL AF4-AF9 inh, S100A4 inh HTS, ERAP1 inh)
CC[n+]1c(C)sc2cc(OC)ccc21	ERAP1 inh 30.0
Cc1ccc2nc3c(cc(C(N)=S)c(=N)n3CCCOC(C)C)c(=O)n2c1	S100A4 inh HTS inconclusive, ERAP1 inh 33.3 (no result: GSIS activator)
C[C@@H]1C(=O)NCCC=CC[C@H](C)Oc2ccccc2C(=O)N1C (mixture of isomers)	none (no result: RAD52 inh, MLL AF4-AF9 inh, S100A4 inh HTS, ERAP1 inh)
CCNc1nc(NC(C)C)nc(N(C)C#N)n1	GSIS activator 58
CCN(CC)S(=O)(=O)c1ccc2c(c1)[nH]c(=S)n2CC	none
O=C1CCCCn2cc(nn2)COC[C@@H](c2ccccc2)N1	none (no result: RAD52 inh, MLL AF4-AF9 inh, S100A4 inh HTS, ERAP1 inh)
CC(C)Cn1c(SCC(=O)Nc2ccc3[nH]c(=O)[nH]c3c2)nc2ccccc2c1=O	GSIS activator 45
COc1ccc(CCN2C(=O)C=CC2=O)cc1OC	GSIS activator 205
CC(=O)N(C)C[C@@H]1Oc2ncc(C#Cc3cccnc3)cc2C(=O)N([C@@H](C)CO)C[C@@H]1C	none
CC(C)c1cc(C(C)C)n2nc(N)nc2n1	GSIS activator 89.4
COc1cccc(NC(=O)c2nc(S(C)(=O)=O)ncc2Cl)c1	GSIS activator 54
CC(=O)Nc1ccc2c(c1)C(=O)N(C)C[C@@H](C)[C@@H](CN(C)S(C)(=O)=O)O2	none (no result: RAD52 inh, MLL AF4-AF9 inh, S100A4 inh HTS, ERAP1 inh)
O=C(CCCN1C(=O)/C(=C/c2ccccc2)SC1=S)Nc1ccc(C(=O)O)c(O)c1	none
COC(=O)c1ccc(N2CCN(C)CC2)c(NC(=O)c2sc3ccccc3c2Cl)c1	MLL AF4-AF9 inh 26.2
C[C@@H]1CN([C@H](C)CO)C(=O)c2cccc(NS(C)(=O)=O)c2O[C@@H]1CN(C)CC1CC1	S100A4 inh HTS 126
O=C(c1ccc2c(c1)OCO2)N1CC(=O)N2[C@H](C1)[C@H](c1ccc(C#CC3CCCC3)cc1)[C@@H]2CO	none (no result: RAD52 inh, MLL AF4-AF9 inh, S100A4 inh HTS, ERAP1 inh)
CCOCCCNC(=O)c1cc2c(-c3ccc(Cl)cc3)nn(C)c2s1	none (no result: ERAP1 inh)
CCC(=O)N1[C@@H](CO)[C@@H](c2ccc(-c3ccc(F)cc3)cc2)C12CN(C(C)=O)C2	none
CN(CC(=O)Nc1ccc(OC(F)(F)F)cc1)C(=O)Cn1c(=O)cnc2ccccc21	none
O=C(COC(=O)Cc1ccc(F)cc1)NCCc1ccccc1	GSIS activator 43
COc1cc(CNC(C)c2ccccc2)cc(Br)c1OCc1ccccc1 (stereo not given)	none
CCN1CCN(CCCNC(=O)CCC(=O)N2CC(C)Oc3ccc(C)cc32)CC1 (stereo not given)	MLL AF4-AF9 inh 49 (no result: GSIS activator)
O=S(=O)(c1ccccc1)N1C[C@@H]2N[C@H](C1)C2c1ccc(/C=C/c2ccccc2)cc1 (stereo not given in full)	RAD52 inh 87.1!
COc1ccc(C2=NN(c3ccc(C(=O)O)cc3)C(c3ccc(OC)c(OC)c3)C2)cc1 (stereo not given)	GSIS activator 53.1
C#Cc1cccc(-n2nnc(C(=O)OC)c2-c2ccccc2)c1	GSIS activator 40
